{"source": "ChEMBL document CHEMBL1142163", "about": "(Antimicrob Agents Chemother, 2007)", "key": {"[1]": {"assay": "Cmax in leukemic patient with pulmonary aspergillosis at 200 mg twice daily, po on day 7", "format": "ADME, organism-based", "parameters": "dose 200 mg, route oral", "conditions": "human, in vivo", "procedure,_shortened": "(§1)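 Patients' citrated blood drawn just before and 2, 4, 6 and 12 h after a dose on days 2, 7 and 14 of therapy. Plasma was analysed by HPLC: acetonitrile precipitation, C18 column, UV detection at 255 nm. AUC over the 0–12 h dosing interval used the linear trapezoidal rule during rise and the log trapezoidal rule during decay. Cmax and trough were summarised descriptively.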"}, "[2]": {"assay": "AUC in leukemic patient with pulmonary aspergillosis at 200 mg twice daily, po on day 7", "format": "ADME, organism-based", "conditions": "human, plasma", "procedure,_shortened": "as §1"}, "Homo sapiens [3]": {"system": "Homo sapiens", "assay": "Trough concentration in leukemic patient with pulmonary aspergillosis at 200 mg twice daily, po on day 14", "format": "ADME, organism-based", "conditions": "in vivo", "procedure,_shortened": "as §1"}, "Homo sapiens [4]": {"species_on_record": "Homo sapiens", "assay": "Trough level in patient with invasive mycoses on day 1", "format": "ADME, organism-based", "conditions": "in vivo"}, "[5]": {"assay": "Cmax in patient with invasive mycoses on day 1", "format": "ADME, organism-based", "conditions": "human, in vivo"}, "Kluyveromyces marxianus": {"system": "Kluyveromyces marxianus", "assay": "Growth inhibition of Candida kefyr B11501 at 0.2 to 25 mg/L", "format": "functional", "procedure,_shortened": "(§2)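 Agar-well diffusion bioassay. Overnight YPD culture at 35°C was diluted to 1.5 x 10^7 CFU/ml inoculum. Agar contained yeast nitrogen base, glucose and phosphate buffer pH 5.5. Wells held 25 µl spiked plasma standards (8 points, 0.2–25 mg/liter). Plates stood 2 h at 4°C for diffusion, then 14 h at 35°C. Inhibition zones: four diameters by caliper.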"}, "Homo sapiens [6]": {"system": "Homo sapiens", "assay": "Trough concentration in leukemic patient with pulmonary aspergillosis at 200 mg twice daily, po on day 7", "format": "ADME, organism-based", "conditions": "in vivo", "procedure,_shortened": "as §1"}, "[7]": {"assay": "AUC in leukemic neutropenic patient with pulmonary aspergillosis at 300 mg twice daily, po on day 1", "format": "ADME, organism-based", "conditions": "human, plasma"}, "[8]": {"assay": "AUC in leukemic patient with pulmonary aspergillosis at 200 mg twice daily, po on day 14", "format": "ADME, organism-based", "conditions": "human, plasma", "procedure,_shortened": "as §1"}, "[9]": {"assay": "Cmax in leukemic patient with pulmonary aspergillosis at 200 mg twice daily, po on day 14", "format": "ADME, organism-based", "parameters": "dose 200 mg, route oral", "conditions": "human, in vivo", "procedure,_shortened": "as §1"}, "Candida albicans [10]": {"system": "Candida albicans", "assay": "Growth inhibition of Candida albicans mutant DSY2621 at 0.2 to 25 mg/L", "format": "functional", "procedure,_shortened": "as §2"}, "[11]": {"assay": "AUC in leukemic neutropenic patient with pulmonary aspergillosis at 300 mg twice daily, po on day 7", "format": "ADME, organism-based", "conditions": "human, plasma", "procedure,_shortened": "as §1"}, "[12]": {"assay": "Cmax in leukemic neutropenic patient with pulmonary aspergillosis at 300 mg twice daily, po", "format": "ADME, organism-based", "parameters": "dose 300 mg, route oral", "conditions": "human, in vivo", "procedure,_shortened": "as §1"}, "Candida albicans [13]": {"system": "Candida albicans", "assay": "Growth inhibition of Candida albicans ATCC 95020 at 0.2 to 25 mg/L", "format": "functional", "procedure,_shortened": "as §2"}, "Homo sapiens [14]": {"system": "Homo sapiens", "assay": "Trough level in leukemic neutropenic patient with pulmonary aspergillosis at 300 mg twice daily, po", "format": "ADME, organism-based", "conditions": "in vivo", "procedure,_shortened": "as §1"}}, "data": [{"compound": "C[C@@H](c1ncncc1F)[C@](O)(Cn1cncn1)c1ccc(F)cc1F", "note": "[VORICONAZOLE]", "values": [{"measurement": "Cmax", "setting": "[1]", "value": 1900, "unit": "ng/mL"}, {"measurement": "AUC", "setting": "[2]", "value": 12900, "unit": "ng·h/mL"}, {"measurement": "Cmin", "setting": "Homo sapiens [3]", "value": 200, "unit": "ng/mL"}, {"measurement": "Cmin", "setting": "Homo sapiens [4]", "value": 3000, "unit": "ng/mL"}, {"measurement": "Cmax", "setting": "[5]", "value": 6000, "unit": "ng/mL"}, {"measurement": "Inhibition", "setting": "Kluyveromyces marxianus", "value": 23, "unit": "mm"}, {"measurement": "Cmin", "setting": "Homo sapiens [6]", "value": 500, "unit": "ng/mL"}, {"measurement": "AUC", "setting": "[7]", "value": 43000, "unit": "ng·h/mL"}, {"measurement": "AUC", "setting": "[8]", "value": 2900, "unit": "ng·h/mL"}, {"measurement": "Cmax", "setting": "[9]", "value": 300, "unit": "ng/mL"}, {"measurement": "Inhibition", "setting": "Candida albicans [10]", "value": 17, "unit": "mm"}, {"measurement": "AUC", "setting": "[11]", "value": 40500, "unit": "ng·h/mL"}, {"measurement": "Cmax", "setting": "[12]", "value": 4300, "unit": "ng/mL"}, {"measurement": "Inhibition", "setting": "Candida albicans [13]", "value": 21, "unit": "mm"}, {"measurement": "Cmin", "setting": "Homo sapiens [14]", "value": 2600, "unit": "ng/mL"}]}]}
